# Measured values: ChEMBL document CHEMBL4043279 (Bioorg Med Chem Lett, 2017)
# Active and inactive are the calls of the source. The rule behind the calls is not given here.
# Key:
# PC-3 = test: Antiproliferative activity against human PC3 cells treated for 24 hrs measured after 72 hrs by MTT assay; format: functional, cell-based
# HepG2 = test: Antiproliferative activity against human HepG2 cells treated for 24 hrs measured after 72 hrs by MTT assay; format: functional, cell-based
# THP-1 = test: Antiproliferative activity against human THP1 cells treated for 24 hrs measured after 72 hrs by MTT assay; format: functional, cell-based
# HL-60 [1] = test: Antiproliferative activity against human HL60 cells treated for 24 hrs measured after 72 hrs by MTT assay; format: functional, cell-based
# PBMC = test: Antiproliferative activity against human PBMC treated for 24 hrs measured after 72 hrs by MTT assay; format: cell-based
# HL-60 [2] = test: Cell cycle arrest in human HL60 cells assessed as accumulation at G1-phase at 0.25 uM after 48 hrs by propidium iodide staining based flow cytometry (reference value: 63.21%); format: functional
# HL-60 [3] = test: Cell cycle arrest in human HL60 cells assessed as accumulation at S-phase at 0.25 uM after 48 hrs by propidium iodide staining based flow cytometry (reference value: 25.19%); format: functional
# HL-60 [4] = test: Cell cycle arrest in human HL60 cells assessed as accumulation at G2-phase at 0.25 uM after 48 hrs by propidium iodide staining based flow cytometry (reference value: 11.61%); format: functional
# HL-60 [5] = test: Cell cycle arrest in human HL60 cells assessed as accumulation at G1-phase at 0.5 uM after 48 hrs by propidium iodide staining based flow cytometry (reference value: 63.21%); format: functional
# HL-60 [6] = test: Cell cycle arrest in human HL60 cells assessed as accumulation at S-phase at 0.5 uM after 48 hrs by propidium iodide staining based flow cytometry (reference value: 25.19%); format: functional
# HL-60 [7] = test: Cell cycle arrest in human HL60 cells assessed as accumulation at G2-phase at 0.5 uM after 48 hrs by propidium iodide staining based flow cytometry (reference value: 11.61%); format: functional
# HL-60 [8] = test: Cell cycle arrest in human HL60 cells assessed as accumulation at G1-phase at 1 uM after 48 hrs by propidium iodide staining based flow cytometry (reference value: 63.21%); format: functional
# HL-60 [9] = test: Cell cycle arrest in human HL60 cells assessed as accumulation at S-phase at 1 uM after 48 hrs by propidium iodide staining based flow cytometry (reference value: 25.19%); format: functional
# HL-60 [10] = test: Cell cycle arrest in human HL60 cells assessed as accumulation at G2-phase at 1 uM after 48 hrs by propidium iodide staining based flow cytometry (reference value: 11.61%); format: functional
# HL-60 [11] = test: Induction of apoptosis in human HL60 cells assessed as chromatin condensation at 0.25 to 1 uM after 48 hrs […]; format: functional, cell-based
# HL-60 [12] = test: Induction of apoptosis in human HL60 cells assessed as nuclear fragmentation at 0.25 to 1 uM after 48 hrs by […]; format: functional, cell-based
# HL-60 [13] = test: Induction of apoptosis in human HL60 cells after 48 hrs by Annexin V-FITC/propidium iodide staining based flow cytometry; format: functional, cell-based
# Summary of the method: (§1)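 HL-60 cells were treated for 48 h with vehicle alone or with 0.25, 0.5 or 1.0 μM. Cells were then stained with FITC-Annexin V and PI and analysed by two-parameter flow cytometry. Quadrants were scored as viable (LL), early apoptotic (LR), late apoptotic/necrotic (UR) and necrotic (UL). Total apoptosis was taken as early plus late.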
# HL-60 [14] = test: Induction of apoptosis in human HL60 cells assessed as live cells at 0.25 uM after 48 hrs by Annexin V-FITC/propidium iodide staining based flow cytometry (reference value: 95.75%); format: functional; summary of the method: as §1
# HL-60 [15] = test: Induction of apoptosis in human HL60 cells assessed as early apoptotic cells at 0.25 uM after 48 hrs by Annexin V-FITC/propidium iodide staining based flow cytometry (reference value: 2.66%); format: functional; summary of the method: as §1
# HL-60 [16] = test: Induction of apoptosis in human HL60 cells assessed as late apoptotic cells at 0.25 uM after 48 hrs by Annexin V-FITC/propidium iodide staining based flow cytometry (reference value: 1.56%); format: functional; summary of the method: as §1
# HL-60 [17] = test: Induction of apoptosis in human HL60 cells assessed as necrotic cells at 0.25 uM after 48 hrs by Annexin V-FITC/propidium iodide staining based flow cytometry (reference value: 0.03%); format: functional; summary of the method: as §1
# HL-60 [18] = test: Induction of apoptosis in human HL60 cells assessed as live cells at 0.5 uM after 48 hrs by Annexin V-FITC/propidium iodide staining based flow cytometry (reference value: 95.75%); format: functional; summary of the method: as §1
# HL-60 [19] = test: Induction of apoptosis in human HL60 cells assessed as early apoptotic cells at 0.5 uM after 48 hrs by Annexin V-FITC/propidium iodide staining based flow cytometry (reference value: 2.66%); format: functional; summary of the method: as §1
# HL-60 [20] = test: Induction of apoptosis in human HL60 cells assessed as late apoptotic cells at 0.5 uM after 48 hrs by Annexin V-FITC/propidium iodide staining based flow cytometry (reference value: 1.56%); format: functional; summary of the method: as §1
# HL-60 [21] = test: Induction of apoptosis in human HL60 cells assessed as necrotic cells at 0.5 uM after 48 hrs by Annexin V-FITC/propidium iodide staining based flow cytometry (reference value: 0.03%); format: functional; summary of the method: as §1
# HL-60 [22] = test: Induction of apoptosis in human HL60 cells assessed as live cells at 1 uM after 48 hrs by Annexin V-FITC/propidium iodide staining based flow cytometry (reference value: 95.75%); format: functional; summary of the method: as §1
# HL-60 [23] = test: Induction of apoptosis in human HL60 cells assessed as early apoptotic cells at 1 uM after 48 hrs by Annexin V-FITC/propidium iodide staining based flow cytometry (reference value: 2.66%); format: functional; summary of the method: as §1
# HL-60 [24] = test: Induction of apoptosis in human HL60 cells assessed as late apoptotic cells at 1 uM after 48 hrs by Annexin V-FITC/propidium iodide staining based flow cytometry (reference value: 1.56%); format: functional; summary of the method: as §1
# HL-60 [25] = test: Induction of apoptosis in human HL60 cells assessed as necrotic cells at 1 uM after 48 hrs by Annexin V-FITC/propidium iodide staining based flow cytometry (reference value: 0.03%); format: functional; summary of the method: as §1
# HL-60 [26] = test: Induction of mitochondrial membrane potential loss in human HL60 cells assessed as cells with intact mitochondrial membrane at 0.25 uM after 48 hrs by JC-1 staining based flow cytometry (reference value: 92.17%); format: functional
# HL-60 [27] = test: Induction of mitochondrial membrane potential loss in human HL60 cells assessed as cells with collapsed mitochondrial membrane potential at 0.25 uM after 48 hrs by JC-1 staining based flow cytometry (reference value: 7.81%); format: functional
# HL-60 [28] = test: Induction of mitochondrial membrane potential loss in human HL60 cells assessed as cells with intact mitochondrial membrane at 0.5 uM after 48 hrs by JC-1 staining based flow cytometry (reference value: 92.17%); format: functional
# HL-60 [29] = test: Induction of mitochondrial membrane potential loss in human HL60 cells assessed as cells with collapsed mitochondrial membrane potential at 0.5 uM after 48 hrs by JC-1 staining based flow cytometry (reference value: 7.81%); format: functional
# HL-60 [30] = test: Induction of mitochondrial membrane potential loss in human HL60 cells assessed as cells with intact mitochondrial membrane at 1 uM after 48 hrs by JC-1 staining based flow cytometry (reference value: 92.17%); format: functional
# HL-60 [31] = test: Induction of mitochondrial membrane potential loss in human HL60 cells assessed as cells with collapsed mitochondrial membrane potential at 1 uM after 48 hrs by JC-1 staining based flow cytometry (reference value: 7.81%); format: functional
# HL-60 [32] = test: Induction of mitochondrial membrane potential loss in human HL60 cells assessed as cells with collapsed mitochondrial membrane potential after 48 hrs by JC-1 staining based flow cytometry; format: functional, cell-based
structure (smiles),measurement,setting,value
COC(=O)[C@H](Cc1ccc(N(CCCl)CCCl)cc1)NC(=O)CCC(=O)OCCCOCCCn1c2c(c3ccccc31)CCN1C(=O)c3ccccc3N(C)C21 (stereo partly specified),IC50,PC-3,> 100 µM
same,IC50,HepG2,17 µM
same,IC50,THP-1,4.05 µM
same,IC50,HL-60 [1],0.5 µM
same,IC50,PBMC,> 200 µM
same,Activity,HL-60 [2],62.39%
same,Activity,HL-60 [3],24.42%
same,Activity,HL-60 [4],13.19%
same,Activity,HL-60 [5],58.52%
same,Activity,HL-60 [6],26.28%
same,Activity,HL-60 [7],15.19%
same,Activity,HL-60 [8],45.83%
same,Activity,HL-60 [9],28.18%
same,Activity,HL-60 [10],25.99%
same,Activity,HL-60 [11],Active
same,Activity,HL-60 [12],Active
same,Activity,HL-60 [13],Dose-dependent effect
same,Activity,HL-60 [14],83.31%
same,Activity,HL-60 [15],10.41%
same,Activity,HL-60 [16],5.69%
same,Activity,HL-60 [17],0.58%
same,Activity,HL-60 [18],53.71%
same,Activity,HL-60 [19],40.31%
same,Activity,HL-60 [20],5.27%
same,Activity,HL-60 [21],0.72%
same,Activity,HL-60 [22],34.97%
same,Activity,HL-60 [23],57.54%
same,Activity,HL-60 [24],6.7%
same,Activity,HL-60 [25],0.79%
same,Activity,HL-60 [26],85.67%
same,Activity,HL-60 [27],14.13%
same,Activity,HL-60 [28],71.49%
same,Activity,HL-60 [29],28.51%
same,Activity,HL-60 [30],37.22%
same,Activity,HL-60 [31],62.78%
same,Activity,HL-60 [32],Dose-dependent effect
